The values that follow come from ChEMBL document CHEMBL4321816, “Identification of 2,6-Disubstituted 3H-Imidazo[4,5-b]pyridines as Therapeutic Agents for Dysferlinopathies through Phenotypic Screening on Patient-Derived Induced Pluripotent Stem Cells” (J Med Chem, 2019).

The nature of data set [1]: (§1) Anti-dysferlinopathy activity in human dermal myocytes derived from dysferlinopathy patient dermal fibroblast iPSC harboring dysferlin c.2997 G > T (p. W999C)/c.1958G deletion mutant assessed as increase in dysferlin expression incubated for 24 hrs by immunostaining assay. The format is functional. An outline of the steps: (§2)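 iPSCs from a dysferlinopathy patient's dermal fibroblasts carrying a stably transfected Tet-MyoD1 vector. Differentiated to myocytes by doxycycline (1 µg/mL) MyoD induction, then treated on day 7 for 24 h at 0.003–10 µM (0.1% DMSO final). Fixed, immunostained for dysferlin and MHC, and imaged. Read-out: 488 nm intensity in the dysferlin/MHC double-positive area. EC150 is the concentration giving 50% increase over median DMSO wells, from a 4-parameter logistic fit.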

A further data set is filed under the species Sus scrofa. Put plainly: Competitive inhibition of porcine tubulin alpha/beta at 10 to 100 uM preincubated 30 mins followed by addition of N-(2-(3-(But-3-yn-1-yl)-3H-diazirin-3-yl)ethyl)-5-(2-(phenoxymethyl)-3H-imidazo[4,5-b]pyridin-6-yl)thiophene-3-carboxamide and measured after 15 mins by SDS-PAGE based fluorescence assay. The essentials:
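Porcine brain tubulin at 25 µg/mL in HEPES isotonic buffer (pH 7.4) pre-incubated 30 min at room temperature with DMSO or compound (1–10 mM DMSO stocks). […] Labeled tubulin was tagged with TAMRA-azide by click reaction, run on SDS-PAGE and scanned for fluorescence, with Coomassie staining for total tubulin.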

A further data set relates to HepG2. Briefly: Cytotoxicity against human HepG2 cells assessed as reduction in cell viability after 24 hrs by Cell Titer Glo assay. The class given is cell-based. The following applies: HepG2, 24 h. The essentials:
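HepG2 cells in DMEM high glucose with 10% FBS were seeded at 5000 cells/well and grown ~24 h. Compounds were then added for 24 h at 37 °C/5% CO2, and viability read by CellTiter-Glo luminescence. Controls were DMSO wells and medium-only wells. IC50 was taken from a sigmoidal fit of % inhibition.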
On the technique in general: ATP-based viability assays read luminescence as a measure of living cells.

For a further data set, the species on record is Homo sapiens. The description is as §1. The format is functional. An outline of the steps: as §2
The nature of data set [2]: Aqueous solubility in pH 6.8 by HPLC analysis. The class given is physicochemical. The note with it: buffer. An outline of the steps: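 Compound added from DMSO solution to aqueous buffer at pH 6.8 and incubated. Precipitate removed by filtration. Dissolved compound in the filtrate quantified by plate reader or HPLC.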
The nature of data set [3]: Permeability of compound in pH 7.4 in PRISMA HT buffer at 10 umol/L incubated for 3 hrs by LC/MS/MS based PAMPA assay. The format is ADME. The following applies: read-out: permeability. An outline of the steps:
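PAMPA: donor wells held PRISMA HT buffer (pH 7.4) with 10 µmol/L compound, and the acceptor filter was coated with GIT-0 lipid over sink buffer. Incubated 3 h at room temperature, then compound in donor and acceptor wells measured by LC/MS/MS.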
For orientation: The PAMPA barrier holds no transporters, so it reflects passive diffusion.

Usually IC50 stands for the concentration that inhibits the measured activity by half. For orientation: solubility means the concentration that dissolves in the medium under given conditions. High values mean much dissolved substance, low ones little dissolved substance.

Values after ≈ are worked out from the molar mass of the structure shown. Active and inactive are the calls of the source. The calls are words filed in the database; no cut-off is given here.

Take `Clc1cccc(CCc2nc3cc(-c4ccco4)cnc3[nH]2)c1`: the EC150 in data set [1] was over 10 µM. Same read-out and setting: as for `Cc1ccc(-c2cnc3[nH]c(CCc4ccc(F)cc4)nc3c2)s1`, the figure is 6.3 µM; as for `CC(C)c1ccsc1-c1cnc2[nH]c(COc3ccccc3)nc2c1`, 0.012 µM. Still for that read-out and setting: as for `Cc1c(-c2cccs2)cnc2[nH]c(CCc3ccc(F)cc3)nc12`, the figure is 0.37 µM. The same measure, in the same setting: as for `Clc1ccc(CCc2nc3cc(-c4ccco4)cnc3[nH]2)cc1`, the figure is 4.3 µM.

Regarding `COc1ccc(CCc2nc3cc(-c4ccco4)cnc3[nH]2)cc1`, in data set [1], the EC150 is over 10 µM. For the compound `COC(=O)Nc1nc2cc(C(=O)c3cccs3)ccc2[nH]1` [NOCODAZOLE], in data set [1], the EC150 amounted to 1 µM. In addition, the inhibition entry in the data set filed under Sus scrofa was “Active”. Turning to `c1ccc(Cc2nc3cc(-c4ccco4)cnc3[nH]2)cc1`, the EC150 in data set [1] is over 10 µM. For the compound `Fc1ccc(CCc2nc3cc(-c4ccccc4)cnc3[nH]2)cc1`, in data set [1], the EC150 is 1.3 µM. The same measure, in the same setting: as for `Fc1ccc(CCc2nc3cc(-c4cccs4)ccc3[nH]2)cc1`, the figure is over 10 µM; as for `Clc1ccccc1CCc1nc2cc(-c3ccco3)cnc2[nH]1`, over 10 µM.

In the case of `Fc1ccc(CCc2nc3cc(-c4ccco4)cnc3[nH]2)cc1`, in data set [1], the EC150 was determined as 1 µM. Take `c1ccc(-c2nc3cc(-c4ccco4)cnc3[nH]2)cc1`: the EC150 in data set [1] is over 10 µM. On the same count and under the same terms, as for `Cc1nc2[nH]c(CCc3ccc(F)cc3)nc2cc1-c1cccs1`, the figure is over 10 µM.

Regarding `CC[C@]1(O)C[C@@H]2CN(CCc3c([nH]c4ccccc34)[C@@](C(=O)OC)(c3cc4c(cc3OC)N(C)[C@H]3[C@@](O)(C(=O)OC)[C@H](OC(C)=O)[C@]5(CC)C=CCN6CC[C@]43[C@@H]65)C2)C1` [VINBLASTINE], the EC150 in data set [1] was 0.074 µM. For the same compound, the inhibition entry in the data set filed under Sus scrofa was “inactive”. As to `c1ccc(CCc2nc3cc(-c4ccco4)cnc3[nH]2)cc1`, the IC50 with HepG2 is over 100 µM. Also, the Activity entry in the data set listed under Homo sapiens was “Dose-dependent effect”. Besides, the EC150 in data set [1] came to 5.9 µM. For the same compound, the solubility in data set [2] came to 6.4 µg/mL (≈ 22.1 µM). For the same compound, the Papp at 3 h, 10 µM in data set [3] stood at 33.2 ×10⁻⁶ cm/s.

Turning to `c1ccc(OCc2nc3cc(-c4cccs4)cnc3[nH]2)cc1`, the EC150 in data set [1] is 0.039 µM. In addition, the inhibition entry in the data set listed under Sus scrofa was “Active”. In the case of `Fc1ccc(CCc2nc3cc(-c4cccs4)cnc3o2)cc1`, the EC150 in data set [1] is over 10 µM.

As to `Fc1ccc(OCc2nc3cc(-c4cccs4)cnc3[nH]2)cc1`, the EC150 in data set [1] stood at 0.067 µM. The same measure, in the same setting: with `Cc1ccc(CCc2nc3cc(-c4ccco4)cnc3[nH]2)cc1` the figure was over 10 µM. For `CNC(=O)c1csc(-c2cnc3[nH]c(COc4ccccc4)nc3c2)c1`, in data set [1], the EC150 stood at 0.11 µM. As to `Fc1ccc(CCc2nc3ncc(-c4cccs4)cc3o2)cc1`, the EC150 in data set [1] is over 10 µM. In the case of `Cc1ccsc1-c1cnc2[nH]c(CCc3ccc(F)cc3)nc2c1`, the EC150 in data set [1] was found to be 0.11 µM. On the same count and under the same terms, with `N#Cc1ccc(CCc2nc3cc(-c4ccco4)cnc3[nH]2)cc1` the figure was over 10 µM. Take `CC(=O)O[C@H]1C(=O)[C@@]2(C)[C@H]([C@H](OC(=O)c3ccccc3)[C@]3(O)C[C@H](OC(=O)[C@H](O)[C@@H](NC(=O)c4ccccc4)c4ccccc4)C(C)=C1C3(C)C)[C@]1(OC(C)=O)CO[C@@H]1C[C@@H]2O`: in the data set listed under Sus scrofa, the inhibition entry was “inactive”. `COCCOCCNC(=O)c1csc(-c2cnc3[nH]c(COc4ccccc4)nc3c2)c1`: the EC150 in data set [1] was found to be 0.4 µM.

For `COc1cc2c(c(OC)c1OC)-c1ccc(OC)c(=O)cc1[C@@H](NC(C)=O)CC2`, in the data set filed under Sus scrofa, the inhibition entry is “Active”.

As to `Cc1csc(-c2cnc3[nH]c(CCc4ccc(F)cc4)nc3c2)c1`, the EC150 in data set [1] was 1.9 µM. Still for that read-out and setting: as for `FC(F)(F)c1ccc(CCc2nc3cc(-c4ccco4)cnc3[nH]2)cc1`, the figure is over 10 µM; as for `C#CCCC1(CCNC(=O)c2csc(-c3cnc4[nH]c(COc5ccccc5)nc4c3)c2)N=N1`, 0.37 µM. Consider `Fc1ccc(CCc2nc3cc(-c4cccs4)cnc3[nH]2)cc1`, for which the EC150 in data set [1] came to 0.15 µM. Regarding `CNC(=O)c1ccsc1-c1cnc2[nH]c(COc3ccccc3)nc2c1`, the EC150 in data set [1] was over 10 µM.
